Data as given in ChEMBL document CHEMBL3272171, “Tyrosylated analogues of somatostatin” (J Med Chem, 1976).
Bridge positions count the residues as written; N and C are the ends. Square brackets hold non-standard residues; d marks the D form. Peptide text beside a SMILES is read from it.

How the values were obtained:
[1] = Partition coefficient, K of the compound using system BAW at 4:1:5 ratio; type: physicochemical
[2] = tested on: Rattus norvegicus; experiment: Inhibition of insulin secretion in jugular vein dosed rat assessed as assessed as hormone level using blood sample from hepatic portal vein by radioimmunoassay relative to somatostatin; type: functional; parameters: scale not given: the % may be the effect or the level left
Summary of the method: (§1)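 Rats under ether anaesthesia received test samples by jugular vein injection. Blood was drawn from the hepatic portal vein, and hormone levels were measured by specific radioimmunoassay. Six rats per point. Potency was derived from four-point bioassays with somatostatin as reference standard, with log dose-response parallelism checked.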

[3] = Inhibition of growth hormone spontaneous secretion in rat anterior pituitary cells assessed as hormone level by radioimmunoassay relative to somatostatin; type: functional, Pituitary gland cell; parameters: scale not given: the % may be the effect or the level left
[4] = tested on: Rattus norvegicus; experiment: Inhibition of glucagon secretion in jugular vein dosed rat assessed using blood sample from hepatic portal vein assessed as hormone level by radioimmunoassay relative to somatostatin; type: functional; parameters: scale not given: the % may be the effect or the level left; summary of the method: as §1
[5] = Retardation factor of the compound using 2.5% pyridine, 5% 1-butanol and 90% water at pH 4.7 buffer relative to lysine and alanine by ninhydrin spray

Compound | K [1] | Activity [2] [%] | Activity [3] [%] | Activity [4] [%] | Rf [5]
C[C@@H](O)[C@@H]1NC(=O)[C@H](Cc2ccccc2)NC(=O)[C@H]([C@@H](C)O)NC(=O)[C@H](CCCCN)NC(=O)[C@H](Cc2c[nH]c3ccccc23)NC(=O)[C@H](Cc2ccccc2)NC(=O)[C@H](Cc2ccccc2)NC(=O)[C@H](CC(N)=O)NC(=O)[C@H](CCCCN)NC(=O)[C@@H](NC(=O)CNC(=O)[C@@H](N)Cc2ccc(O)cc2)CSSC[C@@H](C(=O)O)NC(=O)[C@H](CO)NC1=O | 0.41 | 70 | 116 | 78 | 0.33
C[C@@H](O)[C@@H]1NC(=O)[C@H](Cc2ccccc2)NC(=O)[C@H]([C@@H](C)O)NC(=O)[C@H](CCCCN)NC(=O)[C@@H](Cc2c[nH]c3ccccc23)NC(=O)[C@H](Cc2ccccc2)NC(=O)[C@H](Cc2ccccc2)NC(=O)[C@H](CC(N)=O)NC(=O)[C@H](CCCCN)NC(=O)[C@@H](NC(=O)CNC(=O)[C@@H](N)Cc2ccc(O)cc2)CSSC[C@@H](C(=O)O)NC(=O)[C@H](CO)NC1=O | 0.34 | 659 | 400 | – | 0.38
C[C@H](N)C(=O)NCC(=O)N[C@H]1CSSC[C@@H](C(=O)O)NC(=O)[C@H](CO)NC(=O)[C@H]([C@@H](C)O)NC(=O)[C@H](Cc2ccc(O)cc2)NC(=O)[C@H]([C@@H](C)O)NC(=O)[C@H](CCCCN)NC(=O)[C@H](Cc2c[nH]c3ccccc23)NC(=O)[C@H](Cc2ccccc2)NC(=O)[C@H](Cc2ccccc2)NC(=O)[C@H](CC(N)=O)NC(=O)[C@H](CCCCN)NC1=O (H-AGCKNFFWKTYTSC-OH; disulfide 3-14) | 0.24 | 252 | 65 | 65 | 0.45
C[C@H](N)C(=O)NCC(=O)N[C@H]1CSSC[C@@H](C(=O)O)NC(=O)[C@H](CO)NC(=O)[C@H]([C@@H](C)O)NC(=O)[C@H](Cc2ccccc2)NC(=O)[C@H]([C@@H](C)O)NC(=O)[C@H](CCCCN)NC(=O)[C@@H](Cc2ccc(O)cc2)NC(=O)[C@H](Cc2ccccc2)NC(=O)[C@H](Cc2ccccc2)NC(=O)[C@H](CC(N)=O)NC(=O)[C@H](CCCCN)NC1=O (H-AGCKNFF[dY]KTFTSC-OH; disulfide 3-14) | 0.24 | 28 | 10 | <10 | 0.41
C[C@H](N)C(=O)NCC(=O)N[C@H]1CSSC[C@@H](C(=O)O)NC(=O)[C@H](CO)NC(=O)[C@H]([C@@H](C)O)NC(=O)[C@H](Cc2ccccc2)NC(=O)[C@H]([C@@H](C)O)NC(=O)[C@H](CCCCN)NC(=O)[C@H](Cc2c[nH]c3ccccc23)NC(=O)[C@H](Cc2ccc(O)cc2)NC(=O)[C@H](Cc2ccccc2)NC(=O)[C@H](CC(N)=O)NC(=O)[C@H](CCCCN)NC1=O (H-AGCKNFYWKTFTSC-OH; disulfide 3-14) | 0.23 | 75 | 108 | 109 | 0.44
C[C@H](N)C(=O)NCC(=O)N[C@H]1CSSC[C@@H](C(=O)O)NC(=O)[C@H](CO)NC(=O)[C@H]([C@@H](C)O)NC(=O)[C@H](Cc2ccccc2)NC(=O)[C@H]([C@@H](C)O)NC(=O)[C@H](CCCCN)NC(=O)[C@H](Cc2c[nH]c3ccccc23)NC(=O)[C@H](Cc2ccccc2)NC(=O)[C@H](Cc2ccc(O)cc2)NC(=O)[C@H](CC(N)=O)NC(=O)[C@H](CCCCN)NC1=O (H-AGCKNYFWKTFTSC-OH; disulfide 3-14) | 0.23 | 12 | 29 | 14 | 0.38
C[C@H](N)C(=O)NCC(=O)N[C@H]1CSSC[C@@H](C(=O)O)NC(=O)[C@H](CO)NC(=O)[C@H]([C@@H](C)O)NC(=O)[C@H](Cc2ccccc2)NC(=O)[C@H]([C@@H](C)O)NC(=O)[C@H](CCCCN)NC(=O)[C@H](Cc2c[nH]c3ccccc23)NC(=O)[C@H](Cc2ccccc2)NC(=O)[C@H](Cc2ccccc2)NC(=O)[C@H](CC(N)=O)NC(=O)[C@H](CCCCN)NC1=O [SOMATOSTATIN] | – | – | – | – | 0.43
